Compounds with a hit are over-represented: about 2.3% of the library has one in this group of screens.
TRPC4 PAM: TRPC4 (mouse) allosteric potentiation | AID 2227 | Q9QUQ5 | 310,000 tested, 0.42% active | HEK293 TRPC4beta/mu-opioid, DAMGO EC20, Fluo-4 Ca2+ flux; hits give high values | B-score at 10 µM;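 active = B-score of calcium response area above 5 SD of library B-scores, with initial fluorescence ratio within 5 SD of library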;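 note: B-score of integrated fluorescence ratio over time as area under calcium response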
TRPC4 block: inhibitors of mouse TRPC4 channel | HEK293 TRPC4beta/mu-opioid, DAMGO-evoked Fluo4 calcium flux; hits give low values | Q9QUQ5 | B-score at 10 µM | 300,000 tested, 0.39% active;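 active = B-score over 3 SD under the library average, no early fluorescence shift, positive overall ratio signal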
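Test system – stable TRPC4beta/mu-opioid receptor HEK293 cells · Probe or stimulus – DAMGO, a submaximal dose followed by a maximal one · Dosing – one concentration per compound · Signal – Fluo4 calcium fluorescence by kinetic imaging, 5 s 1 Hz baseline · Evaluation – per-well B score of integrated baseline-normalized Fluo4 ratio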
TRPC6 act: activates the mouse TRPC6 cation channel | B-score at 10 µM | 310,000 tested, 0.13% active | HEK293-TRPC6 membrane potential dye fluorescence; hits give high values;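 active = B-score of the integrated fluorescence ratio above library mean plus 3 SD, and starting fluorescence ratio within library mean plus 5 SD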;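 note: higher score means more depolarization so channel activation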
TRPC6 inh: inhibitors of mouse TRPC6 channel; 310,000 tested, 1.1% active; B-score at 10 µM; HEK293-TRPC6, membrane potential dye, ACh-evoked depolarization; hits give low values; Q61143;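 active = B-score under library mean minus 3 SD, initial fluorescence not abnormally high, positive integrated signal ratio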;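 note: B-score derived from integrated fluorescence ratio over the kinetic read; more negative B-score means stronger inhibition of depolarization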
TRPC4 agonist: opens the mouse TRPC4 cation channel | Q9QUQ5 | HEK293 TRPC4beta/mu-opioid, Fluo4 calcium fluorescence; hits give high values | B-score at 10 µM | 310,000 tested, 0.49% active | AID 2237;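 active = B-score above 5 SD of library B-scores, and initial fluorescence ratio not above library mean plus 5 SD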;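 note: positive B-score marks a calcium rise read as TRPC4 activation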
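Assay system: HEK293 stable line with TRPC4beta plus mu-opioid receptor. Times: dye 45 min RT, read 110 s. Measured by: kinetic Fluo4 calcium fluorescence. Measure: B score of integrated ratio. Controls: assay buffer as low control, maximal DAMGO as high control.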
* = called active by the depositor; i = inactive.

SMILES | TRPC4 PAM | TRPC4 block | TRPC6 act | TRPC6 inh | TRPC4 agonist
CCC(=NCCc1c[nH]c2ccccc12)c1c(O)n(C)c(=O)n(C)c1=O | i | i | i | i | i
CCc1nc(N2CCNCC2)c(C#N)c2c1CSC(C)(C)C2 | i | i | i | i | i
O=c1[nH]c(=O)n(Cc2ccco2)c(O)c1C=NCCN1CCNCC1 | i | i | i | i | i
COc1nc2ccccc2c(=O)n1-c1ccc(Cl)cc1 | 11* | i | i | i | i
CCOc1cc2c(cc1OCC)-n1cccc1C(c1ccc(OC)c(O)c1)NC2 (stereo not given) | i | i | i | i | i
Cn1c(N2CCNCC2)nc2ccccc21 | i | i | i | i | 105*
O=C(CCCN1CCC2(CC1)C(=O)NCN2c1ccccc1)c1ccc(F)cc1 | i | i | i | i | 158*
CCOc1ccc(C2(C#N)CC[N+](C)(C)CC2)cc1 | i | i | i | i | i
COc1ccc(OC)c(N2C(=O)/C(=C/c3ccco3)C(=O)NC2=S)c1 | 10* | i | i | i | i
O=C(c1cc([N+](=O)[O-])ccc1N1CCNCC1)N1CCOCC1 | i | i | i | i | i
NC(=O)c1cn(C2OC(CO)C(O)C2O)c2ncnc(N)c12 (stereo not given) | i | i | i | i | i
COc1ccc(C)cc1NC1=NC(C)(C)CS1 | i | -6* | i | i | i
CC(Cc1ccccc1Sc1ccccc1)N(C)C (stereo not given) | i | i | i | i | i
Cc1cc2ccccc2c(=O)n1CC(=O)NCC(=O)N1CCC2(CC1)OCCO2 | i | i | i | i | i
C1CCC2S[C@H]3CCCCC3NC2C1 (stereo not given in full) | i | i | i | i | i
CC(C)OP(=O)(Oc1ccc(C(O)C(Cl)(Cl)Cl)cc1)OC(C)C (stereo not given) | i | i | i | i | i
O=C(c1ccc(C(F)(F)F)cc1)C1CCCN(Cc2ccncc2)C1 (stereo not given) | i | i | i | i | 51*
COc1ccccc1CCNC1CCCCCC1 | i | i | i | i | i
CCOC(=O)C1=C(C)OC(N)=C(C#N)C12C(=O)N(C)c1ccccc12 (stereo not given) | i | i | i | i | i
CC1(C)CC(CCNCc2ccc3c(c2)OCO3)(Cc2ccccc2)CCO1 (stereo not given) | i | i | i | i | 60*
CCC1=Nc2cc(C(=O)N3CCC4(CC3)OCCO4)ccc2Sc2ccc(C)cc21 | i | -6* | i | i | i
OC(CN1CCOCC1)c1csc2ccccc12 (stereo not given) | i | i | i | i | i
COc1ccc(CC2C(=O)NC(=O)NC2=O)c(OC)c1 | i | i | i | i | i
FC(F)(F)c1ccc(CNCCc2ccc3c(c2)OCO3)cc1 | i | i | i | i | i
Cc1noc(C)c1CC(=O)N1CCCC(N2CCN(c3ccccc3F)CC2)C1 (stereo not given) | i | i | i | i | i
SMILES | TRPC4 PAM | TRPC4 block | TRPC6 act | TRPC6 inh | TRPC4 agonist
Cc1ccsc1C(=O)C1CCCN(Cc2cn(C)nc2C)C1 (stereo not given) | i | i | i | i | i
COc1ccc(OC)c(NP(=O)(Oc2ccccc2)Oc2ccccc2)c1 | 10* | i | i | i | i
CC1CN(c2ccc([N+](=O)[O-])cc2Cl)CCN1 (stereo not given) | 66* | i | i | i | 63*
CN(C)C=C1C(=O)N(C2CCCCC2)C(=O)N(C2CCCCC2)C1=O | i | i | i | i | 95*
O=C(NC(Cc1cnc[nH]1)C(=O)O)c1ccccc1 (stereo not given) | i | i | i | i | i
CN1CCN(Cc2cc(C(C)(C)C)c(O)c(C(C)(C)C)c2)CC1 | 11* | i | i | i | i
COCCCN1Cc2ccccc2C1=N | i | i | i | i | i
CN1CCN(Cc2cc(=O)n3ccsc3n2)CC1 | 27* | i | i | i | i
COc1ccc(OC)c(CN2CCCC(C(=O)c3sccc3C)C2)c1 (stereo not given) | i | -6* | i | i | i
CCN(CC)CC(=O)Nc1ccc(Cl)cc1C(=O)c1ccccc1 | i | -6* | i | i | i
CCCCN1C(=O)NC(=O)C2(Cc3c(nc4c(C)cccn4c3=O)N3CCc4ccccc4C32)C1=O (stereo not given) | 19* | i | i | i | i
CC1(C)CC(=O)C(C=NCCN2CCN(C(=O)Cc3ccc(F)cc3)CC2)=C(O)C1 | i | i | i | i | i
COc1ccccc1N1CCNCC1 | i | i | i | i | i
CC(N)Cc1c[nH]c2ccc(Cl)cc12 (stereo not given) | 13* | i | i | i | i
COc1ccc(-c2cc(=NCCC(=O)O)c3cc(C)ccc3o2)cc1 | i | i | i | i | i
CNC(C)Cc1ccccc1Sc1ccc(O)cc1 (stereo not given) | i | -6* | i | i | i
Cc1nn(Cc2ccccc2)c(Cl)c1C(=O)NC1CCCc2ccccc21 (stereo not given) | i | i | i | i | i
Cc1c(CCN)ccc2c1[nH]c1ccccc12 | 19* | i | i | i | i
CC(C)CC(NC(=O)C1CCCCC1)C(=O)N1CCC2(CC1)OCCO2 (stereo not given) | i | i | i | i | i
Cn1cc[n+](C)c1P(=S)(c1ccccc1)c1ccccc1 | i | i | i | i | 66*
CC/C(=N\NC(=O)Nc1ccccc1)c1c(O)n(Cc2ccccc2)c(=O)[nH]c1=O | i | i | i | i | i
O=C(c1cccc(C(F)(F)F)c1)C1CCCN(Cc2ccccc2O)C1 (stereo not given) | i | -9* | i | i | i
CCN(CC)c1ccc(N=Cc2c(O)n(Cc3ccco3)c(=O)[nH]c2=O)cc1 | i | i | i | i | i
CN1CC(C(=O)c2ccc([N+](=O)[O-])cc2)C(c2ccc(Cl)cc2)C1 (stereo not given) | 13* | i | i | i | i
Cc1c(/C=N/O)c2ccccc2n1C | i | i | i | i | i
CCOc1c(Cl)cc(CNCCc2c[nH]c3ccccc23)cc1OC | i | i | i | i | 53*
COc1ccc(CCNCc2sccc2C)cc1OC | i | i | i | i | i
CCOC(=O)c1cc(C)n(CCc2cnc[nH]2)c1C | i | i | i | i | 138*
CC(C)C[C@H](NC(=O)[C@@H]1CCCN1C(=O)[C@@H](N)Cc1ccc(O)cc1)C(=O)NCC(N)=O | i | i | i | i | 53*

Source: PubChem BioAssay
